# Measurements from ChEMBL document CHEMBL1153956, “Synthesis of protein tyrosine phosphatase 1B inhibitors: model validation and docking studies” (Bioorg Med Chem Lett, 2009).
# pIC50: −log10 of the molar value.
# What was measured:
# [1] = biological target: T1, Tyrosine-protein phosphatase non-receptor type 1 (Homo sapiens) (UniProt P18031); test: Inhibition of PTP1B at 100 uM
# T1 sequence (whole entry): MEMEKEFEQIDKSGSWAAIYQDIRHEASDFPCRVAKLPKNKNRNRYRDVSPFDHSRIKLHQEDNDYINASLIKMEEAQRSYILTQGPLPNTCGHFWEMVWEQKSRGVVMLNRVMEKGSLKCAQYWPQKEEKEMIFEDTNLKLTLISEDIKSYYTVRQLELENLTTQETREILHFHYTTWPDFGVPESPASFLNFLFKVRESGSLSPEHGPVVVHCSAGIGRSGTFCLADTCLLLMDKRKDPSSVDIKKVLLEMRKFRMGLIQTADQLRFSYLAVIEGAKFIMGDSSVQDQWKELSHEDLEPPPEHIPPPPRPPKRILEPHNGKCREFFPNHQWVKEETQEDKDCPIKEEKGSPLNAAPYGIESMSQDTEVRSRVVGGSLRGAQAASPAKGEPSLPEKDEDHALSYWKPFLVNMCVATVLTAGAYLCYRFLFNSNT
# Method in brief: (§1)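 PTP1B was pre-incubated with test compound for 10 min in the reaction system, at graded doses for IC50 or at a single fixed concentration for percent inhibition. Residual activity was measured by the Goldstein method with 10 mM PNPP in 50 mM HEPES pH 7.0 containing 1 mM EDTA and DTT. Peroxovanadate served as control. The reaction was stopped with 0.1 N NaOH and read at 410 nm. p-Nitrophenolate was quantified using ε = 1.78 × 10⁴ M⁻¹ cm⁻¹.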
# [2] = biological target: T2, Tyrosine-protein phosphatase non-receptor type 1 (Homo sapiens, UniProt P18031); test: Inhibition of PTP1B; method in brief: as §1
# T2 sequence (P18031 whole entry): T1 sequence (whole entry)
# Rattus norvegicus [3] = test: Antidiabetic activity in sucrose loaded Sprague-Dawley rat model assessed as reduction in blood glucose level at 100 mg/kg; format: functional; parameters: scale not given: the % may be the effect or the level left
# Rattus norvegicus [4] = test: Antidiabetic activity in streptozotocin-induced diabetic Sprague-Dawley rat model assessed as reduction in blood glucose level at 100 mg/kg; format: functional; parameters: scale not given: the % may be the effect or the level left
# Method in brief: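 Streptozotocin-induced diabetic rats received compound, vehicle or metformin as reference standard. Blood glucose was monitored before dosing and up to 24 h after administration. Activity is expressed as percent sugar-lowering effect.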
inhibition [1] [%],pIC50 [2],SMILES,Activity (Rattus norvegicus [3]) [%],Activity (Rattus norvegicus [4]) [%]
76.9,4.16,COc1ccc(CCNC(=O)Cc2cccc3ccccc23)cc1,25.1,24.1
,,CN(C)C(=N)NC(=N)N [METFORMIN],27.2,23.9
62.5,4.06,COc1ccc(CCNC(=O)Cc2ccccc2[N+](=O)[O-])cc1,19.8,17.5
68.2,4.15,COc1ccc(CCNC(=O)COc2ccccc2)cc1,24.6,20.6
